How the values were obtained:
[1] = system: Bovine viral diarrhea virus 1; assay: Antiviral activity against BVDV1; format: functional, organism-based; conditions: Bovine viral diarrhea virus isolates and strains
[2] = Cytotoxicity against human HuH7 cells after 72 hrs by Alamar Blue assay; format: cell-based; conditions: Huh-7 cells
Hepatitis C virus = assay: Antiviral activity against HCV genotype 1b infected in human Huh7 cells assessed as inhibition of viral replication by FRET assay; format: functional, organism-based, Hepacivirus hominis; conditions: Huh-7
Procedure, shortened: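 Replicon potency values are the means of at least two experiments.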

SMILES | EC50 [1] [µM] | EC50 (Hepatitis C virus) [nM] | CC50 at 72 h [2] [µM]
O=C(Nc1ccc(/C=C/c2ccc(NC(=O)[C@@H]3CCCCN3C(=O)OCc3ccccc3)cc2)cc1)[C@@H]1CCCCN1C(=O)OCc1ccccc1 | > 10 | 62.7 | > 10
O=C(Nc1ccc(/C=C/c2ccc(NC(=O)[C@@H]3Cc4ccccc4N3C(=O)OCc3ccccc3)cc2)cc1)[C@@H]1Cc2ccccc2N1C(=O)OCc1ccccc1 | > 10 | 66.9 | > 10
O=C(Nc1ccc(/C=C/c2ccc(NC(=O)[C@@H]3[C@H]4CCC[C@H]4CN3C(=O)OCc3ccccc3)cc2)cc1)[C@@H]1[C@H]2CCC[C@H]2CN1C(=O)OCc1ccccc1 | > 10 | 120 | > 10
O=C(Nc1ccc(/C=C/c2ccc(NC(=O)[C@@H]3COCN3C(=O)OCc3ccccc3)cc2)cc1)[C@@H]1COCN1C(=O)OCc1ccccc1 | > 10 | 6.14 | > 10
O=C(Nc1ccc(/C=C/c2ccc(NC(=O)[C@@H]3C[C@H](O)CN3C(=O)OCc3ccccc3)cc2)cc1)[C@@H]1C[C@H](O)CN1C(=O)OCc1ccccc1 | > 10 | 11.5 | > 10
CO[C@@H]1C[C@@H](C(=O)Nc2ccc(/C=C/c3ccc(NC(=O)[C@@H]4C[C@@H](OC)CN4C(=O)OCc4ccccc4)cc3)cc2)N(C(=O)OCc2ccccc2)C1 | > 10 | < 5 | > 10
CCO[C@@H]1C[C@@H](C(=O)Nc2ccc(/C=C/c3ccc(NC(=O)[C@@H]4C[C@@H](OCC)CN4C(=O)OCc4ccccc4)cc3)cc2)N(C(=O)OCc2ccccc2)C1 | > 10 | 38 | > 10
CO[C@H]1C[C@@H](C(=O)Nc2ccc(/C=C/c3ccc(NC(=O)[C@@H]4C[C@H](OC)CN4C(=O)OCc4ccccc4)cc3)cc2)N(C(=O)OCc2ccccc2)C1 | > 10 | < 5 | > 10

Continued, in another order:

EC50 [1] [µM] | EC50 (Hepatitis C virus) [nM] | SMILES | CC50 at 72 h [2] [µM]
> 10 |  | O=C(Nc1ccc(/C=C/c2ccc(NC(=O)[C@@H]3CCCN3C(=O)Cc3ccccc3)cc2)cc1)[C@@H]1CCCN1C(=O)Cc1ccccc1 | > 10
> 10 | 89 | O=C(Nc1ccc(/C=C/c2ccc(NC(=O)[C@@H]3C4CC4CN3C(=O)OCc3ccccc3)cc2)cc1)[C@@H]1C2CC2CN1C(=O)OCc1ccccc1 (stereo partly specified) | > 10
> 10 | 1390 | O=C(Nc1ccc(/C=C/c2ccc(NC(=O)[C@@H]3CCCN3C(=O)Cc3ccccc3)cc2)cc1)[C@@H]1CCCN1 | > 10
> 10 | 1640 | CC(=O)Nc1ccc(/C=C/c2ccc(NC(=O)[C@@H]3CCCN3C(=O)Cc3ccccc3)cc2)cc1 | > 10
> 10 | > 10000 | Nc1ccc(/C=C/c2ccc(NC(=O)[C@@H]3CCCN3C(=O)Cc3ccccc3)cc2)cc1 | > 10
> 10 | 2.57 | C[C@H](NC(=O)Cc1ccccc1)C(=O)Nc1ccc(/C=C/c2ccc(NC(=O)[C@@H]3CCCN3C(=O)Cc3ccccc3)cc2)cc1 | > 10
> 10 | 153 | CC(=O)N[C@@H](C)C(=O)Nc1ccc(/C=C/c2ccc(NC(=O)[C@@H]3CCCN3C(=O)Cc3ccccc3)cc2)cc1 | > 10
> 10 | 768 | O=C(Cc1ccccc1)NCC(=O)Nc1ccc(/C=C/c2ccc(NC(=O)[C@@H]3CCCN3C(=O)Cc3ccccc3)cc2)cc1 | > 10
> 10 | 3210 | C[C@H](NC(=O)OCc1ccccc1)C(=O)Nc1ccc(/C=C/c2ccc(NC(=O)[C@H](C)NC(=O)OCc3ccccc3)cc2)cc1 | > 10
> 10 | 73.1 | C[C@@H](C(=O)Nc1ccc(/C=C/c2ccc(NC(=O)[C@H](C)N(C)C(=O)OCc3ccccc3)cc2)cc1)N(C)C(=O)OCc1ccccc1 | > 10
> 10 | 58 | O=C(Nc1ccc(/C=C/c2ccc(NC(=O)[C@@H]3CCN3C(=O)OCc3ccccc3)cc2)cc1)[C@@H]1CCN1C(=O)OCc1ccccc1 | > 10

Reference: ChEMBL document CHEMBL2146359, “HCV NS5A replication complex inhibitors. Part 2: investigation of stilbene prolinamides” (Bioorg Med Chem Lett, 2012)
